{
  "source": "ChEMBL document CHEMBL1146498",
  "about": "“Excisanin H, a novel cytotoxic 14,20-epoxy-ent-kaurene diterpenoid, and three new ent-kaurene diterpenoids from Rabdosia excisa” (J Nat Prod, 2004)",
  "data": [
    {"test_system": "P388", "assay": "Cytotoxicity against mouse P388 cells", "type": "functional, cell-based", "in_short": "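In vitro assay on P388 murine leukemia cells; cytotoxic activity expressed as IC50, reported in μg/mL.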", "units": {"IC50": "µg/mL"}, "values": [
      {"smiles": "C=C1C(=O)[C@@]23[C@@H](CC[C@@H]1[C@H]2O)[C@@]12C(=O)O[C@@H]3C[C@@H]1C(C)(C)CC[C@@H]2O", "IC50": 0.77},
      {"smiles": "C=C1C(=O)[C@@]23[C@H](O)C[C@@H]4[C@@](C)(COC(C)=O)CC[C@H](O)[C@@]4(C)[C@@H]2CC[C@@H]1[C@H]3O", "IC50": 0.72},
      {"smiles": "C=C1C(=O)[C@@]23[C@H](O)C[C@@H]4[C@@](C)(CO)CC[C@H](O)[C@@]4(C)[C@@H]2CC[C@@H]1[C@H]3O", "IC50": 0.92},
      {"smiles": "C=C1C(=O)[C@@]23[C@H](O)C[C@@H]4C(C)(C)CC[C@H](O)[C@@]4(C)[C@@H]2C[C@H](O)[C@@H]1[C@H]3O", "note": "[EXCISANIN A]", "IC50": 1.11},
      {"smiles": "C=C1C(=O)[C@@]23[C@H](O)C[C@@H]4C(C)(C)CC[C@H](O)[C@@]4(C)[C@@H]2C[C@H](OC(C)=O)[C@@H]1[C@H]3O", "note": "[EXCISANIN B]", "IC50": 0.63},
      {"smiles": "C=C1C(=O)[C@]23[C@H](O)C[C@@H]4C(C)(C)CC[C@H](O)[C@]45CO[C@]2(O)[C@H]1CC[C@@H]53", "note": "[EXCISANIN H]", "IC50": 0.96},
      {"smiles": "C=C1C(=O)[C@@]23[C@H](O)C[C@@H]4C(C)(C)CCC[C@@]4(CO)[C@@H]2C[C@H](O)[C@@H]1[C@H]3O", "note": "[EXCISANIN I]", "IC50": 0.87},
      {"smiles": "C=C1C(=O)[C@@]23[C@H](O)C[C@@H]4[C@@](C)(CO)CCC[C@@]4(CO)[C@@H]2CC[C@@H]1[C@H]3O", "note": "[EXCISANIN J]", "IC50": 0.92},
      {"smiles": "C=C1C(=O)[C@@]23[C@H](O)C[C@@H]4C(C)(C)CC[C@H](O)[C@@]4(COC(C)=O)[C@@H]2CC[C@@H]1[C@H]3O", "note": "[HENRYIN]", "IC50": 0.58},
      {"smiles": "C=C1C(=O)[C@@]23[C@H](O)C[C@@H]4C(C)(C)CC[C@H](O)[C@@]4(CO)[C@@H]2CC[C@@H]1[C@H]3O", "note": "[KAMEBAKAURIN]", "IC50": 0.82},
      {"smiles": "C=C1C(=O)[C@@]23[C@H](O)C[C@@H]4C(C)(C)CC[C@H](O)[C@@]4(C)[C@@H]2CC[C@@H]1[C@H]3O", "note": "[KAMEBANIN]", "IC50": 0.69},
      {"smiles": "C=C1C(=O)[C@]23[C@H](O)[C@H]1CC[C@H]2[C@@]12CO[C@@]3(O)C[C@@H]1C(C)(C)CC[C@@H]2O", "note": "[MEGATHYRIN A]", "IC50": 0.77},
      {"smiles": "C=C1C(=O)[C@@]23[C@H](O)C[C@@H]4[C@@](C)(CO)CCC[C@@]4(C)[C@@H]2C[C@H](O)[C@@H]1[C@H]3O", "note": "[RABDOKUNMIN C]", "IC50": 1.06},
      {"smiles": "C=C1C(=O)[C@@]23[C@H](O)C[C@@H]4C(C)(C)CC[C@H](O)[C@@]4(CO)[C@@H]2C[C@H](O)[C@@H]1[C@H]3O", "note": "[RABDOSERRIN B]", "IC50": 1.01}
    ]}
  ]
}
